pIC50: −log10 of the molar value. Where “and” joins values, the source holds several entries; their conditions need not be identical. Equal entries are not always repeated.
Key:
[1] = Cytotoxicity against human HCT15 cells after 2 days; format: functional, cell-based, HCT-15
Procedure, shortened: (§1)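 Cells seeded at 2-4 × 10^4 per well in medium with 10% FBS and incubated overnight at 37 °C, 5% CO2. Graded compound concentrations added on day 2. CCK-8 reagent added on day 4 for a further 4 h, absorbance read at 450 nm. IC50 from a four-parameter logistic fit; mean ± S.D. of three experiments run in triplicate.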

[2] = tested on: DU-145; test: Cytotoxicity against human DU145 cells after 2 days; format: functional, cell-based; procedure, shortened: as §1
[3] = tested on: T47D; test: Cytotoxicity against human T47D cells after 2 days; format: functional, cell-based; procedure, shortened: as §1
[4] = target: DNA topoisomerase 2-alpha (Homo sapiens) (UniProt P11388); test: Inhibition of human DNA topoisomerase-2a-mediated relaxation of supercoiled DNA pBR322 at 100 uM after 4 hrs using ethidium bromide staining by agarose gel electrophoresis analysis
Procedure, shortened: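 Supercoiled pBR322 (200 ng) incubated with human topo IIα (1 unit) ± compound for 30 min at 30 °C. Buffer: 10 mM Tris-HCl pH 7.9, 50 mM NaCl, 50 mM KCl, 5 mM MgCl2, 1 mM EDTA, 1 mM ATP, BSA. Stopped with EDTA. 1% agarose gel run at 25 V for 4 h in TAE, ethidium bromide stain, supercoiled DNA quantified by UV imaging.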

[5] = target: T1, DNA topoisomerase 1 (Homo sapiens) (UniProt P11387); test: Inhibition of recombinant human DNA topoisomerase-1-mediated relaxation of supercoiled DNA pBR322 at 100 uM after 7 hrs using ethidium bromide staining by agarose gel electrophoresis analysis
T1 sequence (whole entry): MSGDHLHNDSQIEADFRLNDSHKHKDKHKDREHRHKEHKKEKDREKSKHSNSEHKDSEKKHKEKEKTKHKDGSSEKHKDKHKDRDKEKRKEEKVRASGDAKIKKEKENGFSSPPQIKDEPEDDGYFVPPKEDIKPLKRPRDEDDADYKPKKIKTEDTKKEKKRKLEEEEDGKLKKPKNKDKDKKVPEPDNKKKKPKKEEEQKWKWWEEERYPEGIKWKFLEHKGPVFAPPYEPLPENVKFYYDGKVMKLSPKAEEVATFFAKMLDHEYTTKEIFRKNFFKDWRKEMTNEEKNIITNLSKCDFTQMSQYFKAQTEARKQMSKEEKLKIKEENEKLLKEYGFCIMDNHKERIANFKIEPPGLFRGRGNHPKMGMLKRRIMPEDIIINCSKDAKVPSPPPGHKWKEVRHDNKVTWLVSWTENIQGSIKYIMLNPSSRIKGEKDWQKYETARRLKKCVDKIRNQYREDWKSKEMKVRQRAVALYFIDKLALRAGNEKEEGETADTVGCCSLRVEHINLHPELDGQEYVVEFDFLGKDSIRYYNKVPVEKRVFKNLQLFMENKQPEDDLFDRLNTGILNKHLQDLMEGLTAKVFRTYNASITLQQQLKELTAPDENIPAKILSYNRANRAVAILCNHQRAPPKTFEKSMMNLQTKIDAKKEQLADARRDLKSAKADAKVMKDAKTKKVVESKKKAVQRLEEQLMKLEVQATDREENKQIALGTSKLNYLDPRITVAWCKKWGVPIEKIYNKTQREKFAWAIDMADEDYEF
Procedure, shortened: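 pBR322 (100 ng) incubated with recombinant human topo I (0.4 units) ± compound for 30 min at 37 °C. Buffer: 10 mM Tris-HCl pH 7.9, 150 mM NaCl, 0.1% BSA, 1 mM spermidine, 5% glycerol. Quenched with sarcosyl stop solution. 1% agarose gel run at 15 V for 7 h in TAE, ethidium bromide stain, supercoiled DNA quantified under UV.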

[6] = Cytotoxicity against human MCF10A cells after 2 days; format: cell-based, MCF-10A; procedure, shortened: as §1

Sequence of DNA topoisomerase 2-alpha (Homo sapiens) (P11388 whole entry): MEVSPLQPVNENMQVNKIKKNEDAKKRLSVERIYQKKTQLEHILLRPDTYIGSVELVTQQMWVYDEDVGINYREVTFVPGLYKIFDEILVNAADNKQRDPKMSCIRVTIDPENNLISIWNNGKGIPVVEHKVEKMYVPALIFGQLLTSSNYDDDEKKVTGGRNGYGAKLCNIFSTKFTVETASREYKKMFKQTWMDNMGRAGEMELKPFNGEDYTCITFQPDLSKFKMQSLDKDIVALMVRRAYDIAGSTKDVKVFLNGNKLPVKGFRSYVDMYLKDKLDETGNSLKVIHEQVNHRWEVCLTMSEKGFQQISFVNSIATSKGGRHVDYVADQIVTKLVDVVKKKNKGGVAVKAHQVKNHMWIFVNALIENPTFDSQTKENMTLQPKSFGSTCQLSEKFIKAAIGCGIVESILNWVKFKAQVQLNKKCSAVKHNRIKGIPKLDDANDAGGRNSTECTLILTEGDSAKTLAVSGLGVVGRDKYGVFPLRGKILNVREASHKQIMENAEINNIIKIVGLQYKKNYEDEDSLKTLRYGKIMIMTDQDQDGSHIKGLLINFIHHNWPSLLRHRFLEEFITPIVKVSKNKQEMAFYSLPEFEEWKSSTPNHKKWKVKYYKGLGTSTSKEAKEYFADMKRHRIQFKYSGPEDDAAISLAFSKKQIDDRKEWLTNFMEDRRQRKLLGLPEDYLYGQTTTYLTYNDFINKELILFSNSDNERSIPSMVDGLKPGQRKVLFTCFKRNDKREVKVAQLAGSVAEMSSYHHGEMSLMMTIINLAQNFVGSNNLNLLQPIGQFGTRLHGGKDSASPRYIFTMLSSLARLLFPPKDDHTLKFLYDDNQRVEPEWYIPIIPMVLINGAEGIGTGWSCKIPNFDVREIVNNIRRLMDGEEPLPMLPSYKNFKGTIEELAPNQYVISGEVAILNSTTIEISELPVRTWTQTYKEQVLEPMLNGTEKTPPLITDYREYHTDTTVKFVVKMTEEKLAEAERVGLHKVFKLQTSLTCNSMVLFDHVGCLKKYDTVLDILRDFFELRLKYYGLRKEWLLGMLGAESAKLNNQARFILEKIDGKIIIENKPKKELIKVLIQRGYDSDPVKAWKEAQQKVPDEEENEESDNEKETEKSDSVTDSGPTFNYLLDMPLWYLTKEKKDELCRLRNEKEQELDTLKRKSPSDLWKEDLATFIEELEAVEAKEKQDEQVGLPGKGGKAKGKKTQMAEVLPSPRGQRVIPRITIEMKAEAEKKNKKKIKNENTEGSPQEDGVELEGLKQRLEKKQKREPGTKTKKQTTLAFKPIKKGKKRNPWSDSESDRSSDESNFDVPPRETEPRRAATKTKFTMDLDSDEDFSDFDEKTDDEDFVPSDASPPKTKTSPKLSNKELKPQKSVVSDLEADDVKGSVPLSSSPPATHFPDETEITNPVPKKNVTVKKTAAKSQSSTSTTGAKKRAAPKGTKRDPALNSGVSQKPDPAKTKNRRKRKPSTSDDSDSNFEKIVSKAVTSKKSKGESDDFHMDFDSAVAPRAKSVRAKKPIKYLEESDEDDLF

Row | SMILES | pIC50 ([1]; Homo sapiens, HCT-15, 48 h) | pIC50 ([2]; Homo sapiens, DU-145, 48 h) | pIC50 ([3]; Homo sapiens, T47D, 48 h) | inhibition [4] | inhibition [5] | pIC50 ([6]; mcf-10a) | pIC50 ([1]; hct-15) | pIC50 ([3]; t47d) | pIC50 ([6]; Homo sapiens, MCF-10A, 48 h) | pIC50 ([2]; du-145)
1 | c1csc(-c2cc3ccccc3c(N3CCOCC3)n2)c1 [listing 1 of 2 here] | 4.83 | 4.33 | 4.83 | – | – | – | – | – | – | –
2 | Cc1ccc2c(N3CCN(C)CC3)nc(-c3cccs3)cc2c1 [listing 1 of 3 here] | – | – | – | 0% | 5.1% and 11.2% | – | – | – | – | –
3 | CCN1CCN(c2nc(-c3cccs3)cc3ccc(C)cc23)CC1 [listing 1 of 2 here] | – | 4.53 | – | – | – | 4.37 | 5.44 | 5.38 | – | –
4 | CN1CCN(c2nc(-c3cccs3)cc3ccccc23)CC1 [listing 1 of 3 here] | – | 4.40 | 4.81 | – | – | 4.74 | 5.61 | – | – | –
5 | Cc1ccc2cc(-c3cccs3)nc(N3CCCCC3)c2c1 [listing 1 of 2 here] | – | < 4.30 | – | – | – | – | 5.43 | 5.13 | < 4.30 | –
6 | Cc1cccc2c(N=[N+]=[N-])nc(-c3cccs3)cc12 | < 4.30 | < 4.30 | < 4.30 | 4.8% | 2.1% | – | – | – | < 4.30 | –
7 | COc1cc([C@@H]2c3cc4c(cc3[C@@H](O[C@@H]3O[C@@H]5CO[C@@H](C)O[C@H]5[C@H](O)[C@H]3O)[C@H]3COC(=O)[C@H]23)OCO4)cc(OC)c1O [ETOPOSIDE] | 5.02 | – | 5.59 | – | – | – | – | – | 4.91 | –
8 | Cc1ccc2c(N3CCCCC3)nc(-c3cccs3)cc2c1 [listing 1 of 2 here] | – | < 4.30 | – | – | – | – | 5.26 | 5.59 | < 4.30 | –
9 | Cc1ccc2c(N3CCOCC3)nc(-c3cccs3)cc2c1 [listing 1 of 2 here] | 5.12 | < 4.30 | 5.17 | – | – | < 4.30 | – | – | – | –
10 | Cc1ccc2cc(-c3cccs3)nc(N3CCN(C)CC3)c2c1 [listing 1 of 2 here] | – | 4.79 | – | – | – | – | 5.79 | 5.71 | 4.94 | –
11 | Cc1ccc2cc(-c3cccs3)nc(N3CCOCC3)c2c1 [listing 1 of 2 here] | 5.12 | 4.32 | 5.20 | – | – | – | – | – | 4.45 | –
12 | Cc1ccc2cc(-c3cccs3)nc(N3CCOCC3)c2c1 [listing 2 of 2 here] | – | – | – | – | – | 4.31 | 5.02 | 5.12 | – | 4.32
13 | c1csc(-c2cc3ccccc3c(N3CCCCC3)n2)c1 [listing 1 of 2 here] | – | < 4.30 | – | – | – | – | 5.44 | 5.49 | < 4.30 | –
14 | Cc1ccc2cc(-c3cccs3)nc(N3CCCN(C)CC3)c2c1 | 5.82 | 4.83 | 5.88 | 8% | 18.3% | – | – | – | 4.69 | –
15 | CN1CCN(c2nc(-c3cccs3)cc3ccccc23)CC1 [listing 2 of 3 here] | – | – | – | – | – | 4.41 | 5.10 | 4.79 | – | 4.35
16 | Cc1ccc2c(N3CCOCC3)nc(-c3cccs3)cc2c1 [listing 2 of 2 here] | – | – | – | – | – | – | 5.11 | 5.10 | 4.31 | –
17 | CCN1CCN(c2nc(-c3cccs3)cc3cc(C)ccc23)CC1 [listing 1 of 2 here] | – | – | – | – | – | – | 5.36 | 4.75 | 4.54 | 4.66
18 | CCN1CCN(c2nc(-c3cccs3)cc3ccccc23)CC1 | – | – | – | 3.2% and 9.1% | 2.6% and 15% | – | – | – | – | –
19 | COc1cccc2c1C(=O)c1c(O)c3c(c(O)c1C2=O)C[C@@](O)(C(=O)CO)C[C@@H]3O[C@H]1C[C@H](N)[C@H](O)[C@H](C)O1 [DOXORUBICIN] | – | 5.31 | 6.08 | – | – | – | – | – | 6.03 | –
20 | Cc1ccc2c(N3CCN(C)CC3)nc(-c3cccs3)cc2c1 [listing 2 of 3 here] | – | 4.48 | 5.03 | – | – | – | 5.36 | – | 4.88 | –
21 | Cc1ccc2cc(-c3cccs3)nc(N3CCN(C)CC3)c2c1 [listing 2 of 2 here] | 5.98 | – | 5.99 | – | – | 4.68 | – | – | – | 4.61
22 | Cc1ccc2c(N3CCCCC3)nc(-c3cccs3)cc2c1 [listing 2 of 2 here] | – | – | – | – | – | – | 5.73 | 5.10 | – | –
23 | CN1CCN(c2nc(-c3cccs3)cc3ccccc23)CC1 [listing 3 of 3 here] | – | – | – | 0% | 80.8% and 97.5% | – | – | – | – | –
24 | Cc1ccc2c(N3CCN(C)CC3)nc(-c3cccs3)cc2c1 [listing 3 of 3 here] | 5.50 | – | – | – | – | 4.83 | – | 4.74 | – | 4.40
25 | Cc1ccc2cc(-c3cccs3)nc(N3CCCCC3)c2c1 [listing 2 of 2 here] | – | – | – | – | – | – | 6.05 | 5.52 | – | –
26 | c1csc(-c2cc3ccccc3c(N3CCOCC3)n2)c1 [listing 2 of 2 here] | – | – | – | – | – | – | 4.67 | 4.61 | < 4.30 | < 4.30
27 | c1csc(-c2cc3ccccc3c(N3CCCCC3)n2)c1 [listing 2 of 2 here] | – | – | – | – | – | – | 5.98 | 5.14 | – | –
28 | CC[C@@]1(O)C(=O)OCc2c1cc1n(c2=O)Cc2cc3ccccc3nc2-1 [CAMPTOTHECIN] | 5.00 | 5.40 | 6.55 | – | – | – | – | – | 6.57 | –
29 | CCN1CCN(c2nc(-c3cccs3)cc3cc(C)ccc23)CC1 [listing 2 of 2 here] | – | – | – | 0% | 0% | – | – | – | – | –
30 | CCN1CCN(c2nc(-c3cccs3)cc3ccc(C)cc23)CC1 [listing 2 of 2 here] | – | – | 5.55 | – | – | – | 5.11 | – | 4.37 | 4.51
